Assay outcomes (PubChem BioAssay)
HUVEC prolif 384: blocks proliferation of human endothelial cells; HUVEC proliferation, CellTiter-Glo luminescence, 72 h; stronger effect = lower value; viability, % at 10 µM (by protocol); hit rate 1.1% among 86,000; AID 648;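 active means viability at or below 30%; inactive means viability above 30%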;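 further: 100% = median luminescence of DMSO-only cell control wells on each plate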
H69AR inhibit: blocks growth of human H69AR lung tumor cells | H69AR lung tumor viability, ATP luminescence, 72 h; stronger effect = lower value | viability, % at 10 µM | AID 598 | hit rate 6% among 85,000;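 active means viability at or below 40%; inactive means viability above 40%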;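 further: multidrug resistant small cell line overexpressing MRP-1 efflux transporter; 100% = mean luminescence of untreated control wells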
E coli WT exp: blocks growth of wild type E. coli BW25113; OD600 absorbance; growth inhibition, % at 100 µM; hit rate 0.15% among 98,000; AID 710;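 active means growth inhibition above about 50% at one test dose, limit read from the data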;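 further: growth measured after 20 h incubation at 37 °C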
Jurkat tox 60K: cytotoxic compounds reducing Jurkat cell viability | Jurkat E6.1 viability, ATP luminescence, 48 h | inhibition, % at 4 µM | hit rate 1.2% among 56,000 | AID 463;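 active means inhibition above the mean inhibition of all tested compounds plus 3 SD, cut at about 28% in these data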
Fibroblast inh: blocks proliferation of human lung fibroblasts | LL 47 human lung fibroblast viability, ATP luminescence; stronger effect = lower value | AID 719 | hit rate 1.1% among 85,000 | viability, % at 10 µM;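 active means viability at or below 50% in the single dose screen; inactive means viability above 50%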;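 further: compound exposure lasted 72 h before the ATP readout; 100% = median luminescence of untreated cell-only wells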
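test system = LL 47 human lung fibroblasts | amount = 1,150 fibroblasts seeded per well | medium = 15% FBS in IMEM | times = overnight cell rest, 72 h compound treatment at 37 °C | measured by = CellTiter-Glo luminescence measuring cellular ATP | read-out = viability percentage against median untreated-cell control | benchmarks = cell-only wells, no compound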
tolC growth inh: blocks growth of E. coli BW25113 tolC mutant; OD615; growth inhibition, % at 10 µM (by protocol); hit rate 2.2% among 65,000; AID 573;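 active means growth inhibition at or above a cutoff equal to the mean over every tested compound plus 3 SD, cut at about 60% in these data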;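 further: growth measured after 20 h incubation at 37 °C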
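System: E. coli ΔtolC::kan strain BW25113; Buffer or medium: LB broth supplemented with 50 µg/mL kanamycin; Compound: 10 µM final, single dose; Incubation: bacterial growth with compound for 20 h at 37 °C; Signal: A615 absorbance measurement; Evaluation: growth inhibition in percent.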
Active calls of the source: *; . = not tested or not shown. Hits are enriched below; roughly 6.4% of the tested compounds scored in any of these assays.

SMILES | HUVEC prolif 384 | H69AR inhibit | E coli WT exp | Jurkat tox 60K | Fibroblast inh | tolC growth inh
Cc1cc(NC(=O)c2ccccc2)sc1C | 80 | 76 | 54* | 5 | 96 | 98*
COc1cccc2c(=O)n(CC(=O)N3CCCCC3)ccc12 | 105 | 97 | 6 | . | 96 | .
COc1cc(S(=O)(=O)N(Cc2ccco2)C2CCCC2)ccc1-n1cnnn1 | . | . | -28 | 0 | . | 33
CCOC(=O)C1CCN(c2nc3cc(OC)ccc3cc2C#N)CC1 | 103 | 91 | -8 | -3 | 109 | 75*
c1ccc(-c2nc(NCc3cccnc3)c3oc4ccccc4c3n2)cc1 | 67 | 38* | -10 | 0 | 87 | 13
O=C(O)c1ccc2cccc(Cl)c2c1O | 87 | 94 | 0 | 0 | 97 | 30
CC1CCN(Cc2csc(N)n2)CC1 | . | . | 0 | . | . | .
CCOC(=O)c1cc2occc2n1CC(=O)Nc1ccc(OC)cc1OC | 98 | 100 | -2 | 4 | 97 | -5
O=C(Cn1nc(Cl)nc1Cl)c1cc2ccccc2oc1=O | 90 | 32* | 3 | -3 | 99 | 20
COc1ccc(-c2noc(CCC(=O)N3CCN(Cc4ccccc4)CC3)n2)cc1 | 111 | 100 | 4 | . | 90 | 23
O=C(c1ccco1)N1CCN(CC(O)Cn2c3ccccc3c3ccccc32)CC1 (configuration not stated) | 85 | 59 | 1 | . | 94 | 8
C=CCSc1nc(=O)n2cccc(C)c2n1 | . | . | -11 | . | . | .
O=C(Nc1nc2ccccc2s1)C1CC(=O)N(c2ccc(F)cc2)C1 (configuration not stated) | 87 | 55 | 5 | . | 95 | .
CCN1CCN(c2cc(C)c3cc(NC(=O)c4ccc(Br)o4)ccc3n2)CC1 | 4.5* | 41 | 16 | . | 43* | -3
COc1ccc(N/N=C(\C=N\O)C(=O)c2ccc(OC)cc2)cc1 | 38* | 26* | -5 | . | 53 | .
Cc1cccn2c(=O)c3cc(C(=O)N4c5ccccc5CC4C)n(C)c3nc12 (configuration not stated) | 77 | 42 | -4 | -4 | 83 | -10
CSc1ccc(/C=N/NC(=O)c2cccc(O)c2)cc1 | . | . | 8 | . | . | .
Cc1onc(-c2c(Cl)cccc2Cl)c1C(=O)N/N=C(\N)COc1ccc(Cl)cc1 | . | . | 25 | . | . | .
Cc1ccc(Cn2ccc(NC(=O)c3noc4c3CCc3ccccc3-4)n2)cc1 | 81 | 103 | -8 | . | 104 | .
COc1ccc(-n2ncc3c(NCCN4CCOCC4)ncnc32)cc1 | 95 | 85 | -1 | . | 90 | .
CCCn1c(-c2ccc(OC)cc2)nc2nc3ccccc3nc21 | 102 | 81 | -5 | 2 | 103 | -12
Cc1ccc(CSc2nnc(-c3cccnc3)n2N)cc1 | 103 | 83 | -1 | . | 105 | .
O=S1(=O)N=C(Oc2ccccc2)c2ccccc21 | 107 | 95 | 2 | -10 | 98 | -11
CCCNCC(O)COc1ccccc1C(=O)CCc1ccccc1 (configuration not stated) | 93 | 62 | . | . | 88 | 13
COc1ccc(Nc2nc(N3CCCC3)nc3ccccc23)c(OC)c1 | 32 | 2.1* | 22 | 28* | 105 | 55
SMILES | HUVEC prolif 384 | H69AR inhibit | E coli WT exp | Jurkat tox 60K | Fibroblast inh | tolC growth inh
Cc1cc(C)c2nc(N3CCC(C(=O)NCCCN4CCCCC4)CC3)sc2c1 | 4.0* | 58 | 8 | . | 2.7* | .
COc1ccccc1CNC(=O)N[C@@H](Cc1ccccc1)C(=O)O | 97 | 99 | -2 | 0 | 98 | 1
Cc1cc(C(F)F)n2ncc(C(=O)O)c2n1 | 100 | 104 | -1 | . | 96 | .
Cc1cccc(-c2nnc(NC(=O)c3ccc(Cl)cc3)o2)c1 | 3.2* | 25* | 30 | -6 | 106 | 100*
O=C(CSc1nc2ccccc2o1)Nc1ccccc1N1CCCCCC1 | 104 | 66 | -5 | 9 | 97 | 73*
NNC(=O)CNC(=O)c1cccc(Br)c1 | . | . | -5 | . | . | .
CC(C)Sc1nc2sc3c(c2c2nnc(SCC(=O)NCc4ccco4)n12)CCCC3 | 99 | 55 | -13 | 0 | 101 | 22
COc1ccc(C(=O)/C=C/c2cn(CN3CCN(C)CC3)c3ccccc23)cc1 | 78 | 22* | 0 | . | 101 | .
O=C(OC1CCCCC1)c1ccc(NC(=O)c2ccco2)cc1 | 90 | 54 | -10 | 6 | 93 | 96*
CCOC(=O)c1cc2c(=O)n3cccc(C)c3nc2n(Cc2ccco2)c1=NC(=O)c1ccccc1 | 79 | 25* | -8 | . | 96 | .
CCc1nnc(NC(=O)c2ccc(S(=O)(=O)N(CCOC)CCOC)cc2)o1 | 98 | 66 | -3 | 1 | 98 | -5
CCOC(=O)N1CCC(n2c(SCC(=O)NCCC3=CCCCC3)nc3ccccc3c2=O)CC1 | 74 | 26* | -23 | . | 88 | 32
O=C(COc1cccc(NC(=O)c2ccco2)c1)c1ccccc1 | 80 | 80 | 9 | 0 | 109 | 6
CCc1ccc2oc(=O)cc(CN(C)Cc3ccccc3)c2c1 | 104 | 79 | -7 | 6 | 83 | 100*
COC(=O)C1=C(N)Oc2cc(C)n(Cc3ccco3)c(=O)c2C1c1cccc(Cl)c1 (configuration not stated) | 108 | 95 | -17 | 0 | 100 | 68*
Cc1cc(C2N=C(N)Nc3nc4ccccc4n32)c(C)n1-c1ccccc1Cl (configuration not stated) | 58 | 69 | 10 | . | 81 | 61*
CC1CCCCN1C(=O)Cn1cc(/C=C2/C(=O)Nc3ccccc32)c2ccccc21 (configuration not stated) | 54 | 57 | -15 | . | 72 | .
CCCn1nnc(NC(=O)COc2ccc(C3CCCCC3)cc2)n1 | 94 | 98 | 2 | -3 | 98 | 100*
Cc1cc(C(=O)Nc2sc3c(c2C#N)CCC3)no1 | 68 | 22* | -4 | 45* | 99 | 11
O=c1[nH]c2cc3c(cc2cc1C(c1nnnn1Cc1ccccc1)N1CCCCCC1)OCCO3 (configuration not stated) | 69 | 2.1* | -7 | . | 30* | .
CNC(=O)CN(C#N)c1nc(N(C)C)nc(N(C)C)n1 | 84 | 80 | . | -4 | 99 | -15
CN(C)c1ccc(-c2nn3c(-c4ccc(Cl)cc4Cl)nnc3s2)cc1 | 45 | 14* | 0 | 7 | 85 | -2
C=CCn1c(Cc2cccs2)nnc1SCC(=O)c1cccc(Br)c1 | 116 | 88 | -2 | 16 | 98 | 44
O=C(CSc1nnc(C2CCCCC2)n1Cc1ccccc1)NCc1ccco1 | 105 | 72 | -7 | 2 | 90 | 14
CC(C)(C)OC(=O)NCCCCCc1nnc(SCC(=O)Nc2cccc(Cl)c2)o1 | 89 | 88 | 4 | 1 | 95 | 32
c1ccc(CN2CCN(C3=Nc4cccc5cccc3c45)CC2)cc1 | 37 | 35* | 22 | . | 89 | .
